In ChEMBL document CHEMBL1139962, “Synthesis and anthelmintic activity of cyclohexadepsipeptides with cyclohexylmethyl side chains” (Bioorg Med Chem Lett, 2007) one finds logP and Activity data, which are given here for six compounds.

Molecules are shown by their SMILES.

One may read the logP as a log measure of how a compound divides between an organic and an aqueous phase.

System in one data set: not listed separately
Description: Partition coefficient, log P at pH 2.3. Type of data set: physicochemical. To be noted: octanol/water.
On to `CC(C)C[C@H]1C(=O)O[C@H](CC2CCCCC2)C(=O)N(C)[C@@H](CC(C)C)C(=O)O[C@H](C)C(=O)N(C)[C@@H](CC(C)C)C(=O)O[C@H](C)C(=O)N1C`, for which the log partition coefficient (logP) was determined as 5.57.
Same read-out and setting: to `CC[C@@H](C)[C@H]1C(=O)O[C@H](C)C(=O)N(C)[C@@H](CC2CCCCC2)C(=O)O[C@H](C)C(=O)N(C)[C@@H]([C@H](C)CC)C(=O)O[C@H](C)C(=O)N1C` belongs 4.91.
On the same count and under the same terms, to `CC(C)C[C@H]1C(=O)O[C@H](Cc2ccccc2)C(=O)N(C)[C@@H](CC(C)C)C(=O)O[C@H](C)C(=O)N(C)[C@@H](CC(C)C)C(=O)O[C@H](C)C(=O)N1C` belongs 4.63.
Same read-out and setting: to `CC[C@@H](C)[C@H]1C(=O)O[C@H](C(C)C)C(=O)N(C)[C@@H](Cc2ccccc2)C(=O)O[C@H](C(C)C)C(=O)N(C)[C@@H]([C@H](C)CC)C(=O)O[C@H](C(C)C)C(=O)N1C` belongs 5.46.
Regarding `CC[C@@H](C)[C@H]1C(=O)O[C@H](C(C)C)C(=O)N(C)[C@@H](CC2CCCCC2)C(=O)O[C@H](C(C)C)C(=O)N(C)[C@@H]([C@H](C)CC)C(=O)O[C@H](C(C)C)C(=O)N1C`, the logP stood at 6.3.
Same read-out and setting: to `CC[C@@H](C)[C@H]1C(=O)O[C@H](C)C(=O)N(C)[C@@H](Cc2ccccc2)C(=O)O[C@H](C)C(=O)N(C)[C@@H]([C@H](C)CC)C(=O)O[C@H](C)C(=O)N1C` belongs 4.28.

The subject of the next data set is Haemonchus contortus. Description: Anthelmintic activity against Haemonchus contortus Rudolphi L3 larvae infected sheep assessed as reduction of faecal egg counts at 5 mg/kg, po. Type of data set: functional, Feces. Set-up: scale not given: the % may be the effect or the level left.
Conditions: not given
Summed up: (§1)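 Sheep experimentally infected with Haemonchus contortus Rudolphi L3 larvae; dosed after the parasite's prepatency period ended. Compound given orally in gelatine capsules. Faecal egg counts by McMaster method (Wetzel modification) on freshly obtained faeces, counted at regular intervals before and after treatment; activity expressed as reduction in egg counts.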
Consider `CC(C)C[C@H]1C(=O)O[C@H](Cc2ccccc2)C(=O)N(C)[C@@H](CC(C)C)C(=O)O[C@H](C)C(=O)N(C)[C@@H](CC(C)C)C(=O)O[C@H](C)C(=O)N1C`, for which the Activity result was “<=50%”.
For `CC[C@@H](C)[C@H]1C(=O)O[C@H](C(C)C)C(=O)N(C)[C@@H](Cc2ccccc2)C(=O)O[C@H](C(C)C)C(=O)N(C)[C@@H]([C@H](C)CC)C(=O)O[C@H](C(C)C)C(=O)N1C`, the Activity entry is given as “>=95%”.

For a further data set, the system named is Haemonchus contortus. Put plainly: Anthelmintic activity against Haemonchus contortus Rudolphi L3 larvae infected sheep assessed as reduction of faecal egg counts at 0.50 mg/kg, po. It counts as functional, Feces. Set-up: scale not given: the % may be the effect or the level left. To be noted: dose 0.5 mg/kg. Summed up: as §1
Regarding `CC[C@@H](C)[C@H]1C(=O)O[C@H](C(C)C)C(=O)N(C)[C@@H](CC2CCCCC2)C(=O)O[C@H](C(C)C)C(=O)N(C)[C@@H]([C@H](C)CC)C(=O)O[C@H](C(C)C)C(=O)N1C`, the Activity was 75%.

In a further data set the test system is Haemonchus contortus. Put plainly: Anthelmintic activity against Haemonchus contortus Rudolphi L3 larvae infected sheep assessed as reduction of faecal egg counts at 0.25 mg/kg, po. Type of data set: functional, Feces. Set-up: scale not given: the % may be the effect or the level left.
Conditions: not given
In outline: as §1
Regarding `CC(C)C[C@H]1C(=O)O[C@H](CC2CCCCC2)C(=O)N(C)[C@@H](CC(C)C)C(=O)O[C@H](C)C(=O)N(C)[C@@H](CC(C)C)C(=O)O[C@H](C)C(=O)N1C`, the Activity is listed as 75%.
On to `CC[C@@H](C)[C@H]1C(=O)O[C@H](C)C(=O)N(C)[C@@H](CC2CCCCC2)C(=O)O[C@H](C)C(=O)N(C)[C@@H]([C@H](C)CC)C(=O)O[C@H](C)C(=O)N1C`, for which the Activity entry is on record as “>=95%”.
Still for that read-out and setting: to `CC[C@@H](C)[C@H]1C(=O)O[C@H](C)C(=O)N(C)[C@@H](Cc2ccccc2)C(=O)O[C@H](C)C(=O)N(C)[C@@H]([C@H](C)CC)C(=O)O[C@H](C)C(=O)N1C` belongs 50%.
